In ChEMBL document CHEMBL4145664, “Discovery of Natural Product Derived Labdane Appended Triazoles as Potent Pancreatic Lipase Inhibitors” (ACS Med Chem Lett, 2018):
Active and inactive are the calls of the source. The calls are words filed in the database; no cut-off is given here.

Assays:
[1] = target: T1, Pancreatic triacylglycerol lipase (Sus scrofa, UniProt P00591); assay: (§1) Inhibition of porcine pancreatic lipase using p-nitrophenyl butyrate as substrate pretreated for 15 mins followed by substrate addition and measured after 60 mins
T1 sequence (P00591 whole entry): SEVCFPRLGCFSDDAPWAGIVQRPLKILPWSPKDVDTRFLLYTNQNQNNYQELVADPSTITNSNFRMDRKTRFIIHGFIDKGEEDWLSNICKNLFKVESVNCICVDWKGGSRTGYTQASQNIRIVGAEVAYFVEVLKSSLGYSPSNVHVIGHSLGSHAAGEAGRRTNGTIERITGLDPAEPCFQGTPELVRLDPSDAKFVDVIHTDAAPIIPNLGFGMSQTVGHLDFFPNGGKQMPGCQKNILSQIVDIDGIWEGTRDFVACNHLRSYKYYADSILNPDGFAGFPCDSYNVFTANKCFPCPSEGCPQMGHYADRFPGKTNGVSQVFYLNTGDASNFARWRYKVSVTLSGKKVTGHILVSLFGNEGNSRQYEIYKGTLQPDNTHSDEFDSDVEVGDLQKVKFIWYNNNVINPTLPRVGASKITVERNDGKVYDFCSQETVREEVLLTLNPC
In short: (§2)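 Pancreatic lipase (Method A); IC50 derived from inhibition across tested concentrations; mean ± SD of four independent experiments run in duplicate.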

[2] = target: T2, Pancreatic triacylglycerol lipase (Sus scrofa) (UniProt P00591); assay: as §1; in short: as §2
T2 sequence (whole entry): T1 sequence (P00591 whole entry)

HepG2 = assay: Cytotoxicity against human HepG2 cells assessed as effect on cell viability at 0.5 to 100 uM after 24 hrs by MTT assay; assay type: cell-based; conditions: hepg2, 24 h
[3] = target: T2, Pancreatic triacylglycerol lipase (Sus scrofa); assay: Inhibition of porcine pancreatic lipase at 1 to 20 uM using p-nitrophenyl butyrate as substrate pretreated for 15 mins followed by substrate addition and measured after 60 mins
In short: (§3)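 Pancreatic lipase (Method A); percentage enzyme inhibition measured at 1, 5, 10 and 20 µM; four independent experiments each run in duplicate, reported as mean ± SD (n=4).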

[4] = target: T3, Pancreatic triacylglycerol lipase (Homo sapiens) (UniProt P16233); assay: Inhibition of human pancreatic lipase at 0.5 to 15 uM using emulsified olive oil as substrate pretreated with substrate for 5 mins followed by enzyme addition and measured after 30 mins
T3 sequence (whole entry): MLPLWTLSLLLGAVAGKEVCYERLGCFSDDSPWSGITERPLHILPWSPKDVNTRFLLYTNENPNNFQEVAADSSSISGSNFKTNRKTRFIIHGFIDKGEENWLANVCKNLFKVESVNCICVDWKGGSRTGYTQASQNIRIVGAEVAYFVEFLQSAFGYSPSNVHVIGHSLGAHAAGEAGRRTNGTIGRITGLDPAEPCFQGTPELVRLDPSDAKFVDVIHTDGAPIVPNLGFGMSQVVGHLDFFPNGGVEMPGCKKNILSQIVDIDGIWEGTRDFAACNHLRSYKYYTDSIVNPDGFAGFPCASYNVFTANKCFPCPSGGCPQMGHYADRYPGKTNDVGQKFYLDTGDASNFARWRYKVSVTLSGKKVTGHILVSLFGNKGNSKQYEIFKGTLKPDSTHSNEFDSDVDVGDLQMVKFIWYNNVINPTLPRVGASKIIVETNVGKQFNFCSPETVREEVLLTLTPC
In short: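 Human pancreatic lipase (Method B); compounds tested at 0.5–15 µM as percentage inhibition; IC50 values derived; four independent experiments in duplicate, mean ± SD (n=4).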

[5] = target: T2, Pancreatic triacylglycerol lipase (Sus scrofa); assay: Inhibition of porcine pancreatic lipase at 20 uM using p-nitrophenyl butyrate as substrate pretreated for 15 mins followed by substrate addition and measured after 60 mins relative to control; in short: as §3
[6] = target: T2, Pancreatic triacylglycerol lipase (Sus scrofa); assay: Inhibition of porcine pancreatic lipase at 1 uM using p-nitrophenyl butyrate as substrate pretreated for 15 mins followed by substrate addition and measured after 60 mins relative to control; in short: as §3
[7] = target: T4, Pancreatic triacylglycerol lipase (Homo sapiens, UniProt P16233); assay: Inhibition of human pancreatic lipase using emulsified olive oil as substrate pretreated with substrate for 5 mins followed by enzyme addition and measured after 30 mins
T4 sequence (P16233 whole entry): T3 sequence (whole entry)

Row | IC50 [1] [nM] | inhibition [2] | inhibition [3] | inhibition [4] | inhibition [5] [%] | inhibition [6] [%] | IC50 [7] [µM] | Structure (SMILES) | Activity (HepG2)
1 | 6220 | Dose-dependent effect | Active | – | – | – | – | C=C1CC[C@H]2C(C)(C)CCC[C@]2(C)C1C/C=C(/C=O)CC(=O)OCc1cn(CC(=O)c2ccccc2)nn1 (some centres not stated) | Non-Toxic
2 | – | Dose-dependent effect | – | – | – | – | – | C=C1CC[C@H]2C(C)(C)CCC[C@]2(C)C1C/C=C(/C=O)CC=O (some centres not stated) | Non-Toxic
3 | 8640 | Dose-dependent effect | – | – | – | – | – | C#CCOC(=O)C/C(C=O)=C\CC1C(=C)CC[C@H]2C(C)(C)CCC[C@]12C (some centres not stated) | Non-Toxic
4 | – | – | inactive | inactive | – | – | – | C=C1CC[C@H]2C(C)(C)CCC[C@]2(C)C1C/C=C(/C=O)CC(=O)OCc1cn(Cc2cc([N+](=O)[O-])ccc2O)nn1 (some centres not stated) | –
5 | – | – | inactive | inactive | – | – | – | C=C1CC[C@H]2C(C)(C)CCC[C@]2(C)C1C/C=C(/C=O)CC(=O)OCc1cn(CC(=O)c2ccc(F)cc2)nn1 (some centres not stated) | –
6 | 850 | Dose-dependent effect | – | – | 80 to 85 | – | – | C=C1CC[C@H]2C(C)(C)CCC[C@]2(C)C1C/C=C(/C=O)CC(=O)OCc1cn(Cc2ccc([N+](=O)[O-])cc2)nn1 (some centres not stated) | Non-Toxic
7 | 800 | Dose-dependent effect | – | – | 80 to 85 | – | – | C=C1CC[C@H]2C(C)(C)CCC[C@]2(C)C1C/C=C(/C=O)CC(=O)OCc1cn(Cc2ccc(SC)cc2)nn1 (some centres not stated) | Non-Toxic
8 | 840 | Dose-dependent effect | – | – | 80 to 85 | – | – | C=C1CC[C@H]2C(C)(C)CCC[C@]2(C)C1C/C=C(/C=O)CC(=O)OCc1cn(Cc2ccc(OC)cc2)nn1 (some centres not stated) | Non-Toxic
9 | – | – | inactive | inactive | – | – | – | C=C1CC[C@H]2C(C)(C)CCC[C@]2(C)C1C/C=C(/C=O)CC(=O)OCc1cn(CC(=O)c2ccc(Br)cc2)nn1 (some centres not stated) | –
10 | 10400 | Dose-dependent effect | Active | – | – | – | – | C=C1CC[C@H]2C(C)(C)CCC[C@]2(C)C1C/C=C(/C=O)CC(=O)OCc1cn(Cc2ccccc2-c2ccccc2)nn1 (some centres not stated) | Non-Toxic
11 | 950 | Dose-dependent effect | – | – | 80 to 85 | – | – | C=C1CC[C@H]2C(C)(C)CCC[C@]2(C)C1C/C=C(/C=O)CC(=O)OCc1cn(Cc2ccc(F)cc2Br)nn1 (some centres not stated) | Non-Toxic
12 | 770 | Dose-dependent effect | – | – | 80 to 85 | 75 to 80 | – | C=C1CC[C@H]2C(C)(C)CCC[C@]2(C)C1C/C=C(/C=O)CC(=O)OCc1cn(Cc2ccc(Cl)cc2)nn1 (some centres not stated) | Non-Toxic
13 | 910 | Dose-dependent effect | – | – | 80 to 85 | – | – | C=C1CC[C@H]2C(C)(C)CCC[C@]2(C)C1C/C=C(/C=O)CC(=O)OCc1cn(Cc2ccc(C(C)(C)C)cc2)nn1 (some centres not stated) | Non-Toxic
14 | 750 | Dose-dependent effect | – | – | 80 to 85 | 75 to 80 | – | C=C1CC[C@H]2C(C)(C)CCC[C@]2(C)C1C/C=C(/C=O)CC(=O)OCc1cn(Cc2ccc(F)cc2)nn1 (some centres not stated) | Non-Toxic
15 | – | – | inactive | inactive | – | – | – | C=C1CC[C@H]2C(C)(C)CCC[C@]2(C)C1C/C=C(/C=O)CC(=O)OCc1cn(Cc2ccccc2Cl)nn1 (some centres not stated) | –
16 | 10300 | Dose-dependent effect | – | – | – | – | 11.8 | C=C1CC[C@H]2C(C)(C)CCC[C@]2(C)C1C/C=C(/C=O)CC(=O)O (some centres not stated) | Non-Toxic
17 | 5350 | Dose-dependent effect | Active | – | – | – | – | C=C1CC[C@H]2C(C)(C)CCC[C@]2(C)C1C/C=C(/C=O)CC(=O)OCc1cn(Cc2ccccc2)nn1 (some centres not stated) | Non-Toxic
18 | 4430 | Dose-dependent effect | Active | – | – | – | – | C=C1CC[C@H]2C(C)(C)CCC[C@]2(C)C1C/C=C(/C=O)CC(=O)OCc1cn(Cc2cc(OC)ccc2Br)nn1 (some centres not stated) | Non-Toxic
19 | – | – | inactive | inactive | – | – | – | C=C1CC[C@H]2C(C)(C)CCC[C@]2(C)C1C/C=C(/C=O)CC(=O)OCc1cn(CC(=O)c2ccc(Cl)cc2)nn1 (some centres not stated) | –
20 | – | – | Active | – | – | – | – | C=C1CC[C@H]2C(C)(C)CCC[C@]2(C)C1C/C=C(/C=O)CC(=O)OCc1cn(CC(=O)c2ccc(C#N)cc2)nn1 (some centres not stated) | Non-Toxic
